Structures are written as SMILES. Calls of active or inactive are those of the source. The rule behind the calls is not given here.

This passage reports Activity results from ChEMBL document CHEMBL1151968, “Ceramide and cerebrosides from the octocoral Sarcophyton ehrenbergi” (2009).

Experiment [1] concerns Salmonella enterica subsp. enterica. As to the kind of experiment: Antibacterial activity against Salmonella enteritidis ATCC 13076 at […]. It is filed as functional, organism-based. As to conditions: Salmonella enterica subsp. enterica serovar Enteritidis. The procedure, abridged:
(§1)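 Agar-overlay disk diffusion. Strains grown in LB broth 24 h at 37 °C; 0.3 mL broth culture in 2.7 mL LB soft agar (0.7%) poured over LB hard agar (1.5%). 8 mm paper disks loaded with 10 μL of 2 μg/μL sample; ampicillin (5 μg/μL) positive control, solvent negative control. Plates incubated 37 °C, 24 h, then inhibition assessed.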

The test system of experiment [2] is RAW264.7. Description: Antiinflammatory activity in mouse RAW264.7 cells assessed as reduction of LPS-induced iNOS protein level at 10 uM by immunoblot analysis relative to control. In kind it is functional. Details: scale not given: the % may be the effect or the level left. The procedure, abridged: (§2)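 Murine RAW 264.7 macrophages stimulated with E. coli LPS (0.01 μg/mL) for 16 h with or without sample (10 μM). Lysates from cells washed in ice-cold PBS; equal protein run on SDS-PAGE, transferred to PVDF, probed with anti-iNOS or anti-COX-2 (1:1000, 180 min); β-actin blotted. Band intensity expressed relative to LPS-alone group (100%); mean ± SEM, n = 5.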

The subject of a further experiment is Serratia marcescens. Description: Antibacterial activity against Serratia marcescens ATCC 25419 at […]. It is filed as functional, organism-based. The essentials:
as §1

In a further experiment the test system is Klebsiella aerogenes. Description: Antibacterial activity against Enterobacter aerogenes ATCC 13048 at […]. It is filed as functional, organism-based. The essentials:
as §1

The test system of another experiment is Shigella sonnei. As to the kind of experiment: Antibacterial activity against Shigella sonnei ATCC 11060 at […]. It is filed as functional, organism-based. The procedure, abridged:
as §1

Experiment [3] concerns RAW264.7. As to the kind of experiment: Antiinflammatory activity in mouse RAW264.7 cells assessed as reduction of LPS-induced COX2 protein level at 10 uM by immunoblot analysis relative to control. In kind it is functional. Details: scale not given: the % may be the effect or the level left. The essentials: as §2
(In general: In western blotting, separated proteins are transferred to a membrane and probed.)

For the molecule `CCCCCCCCCCCCC/C=C/[C@@H](O)[C@H](CO)NC(C)=O`, the outcome (in experiment [1]; with Serratia marcescens; with Klebsiella aerogenes; with Shigella sonnei) was inactive. Besides, the Activity in the experiment with RAW264.7 [2] turned out to be 46.9%; in the experiment on RAW264.7 [3] it was 77.2%.
Take `CCCCCCCCCCCCCCCCCCC[C@@H](O)C(=O)N[C@@H](CO[C@@H]1O[C@H](CO)[C@@H](O)[C@H](O)[C@H]1O)[C@H](O)/C=C/CC/C=C(\C)CCCCCCCCC` [SARCOEHRENOSIDE B]: the outcome (in experiment [1]; with Serratia marcescens; with Klebsiella aerogenes; with Shigella sonnei; in the experiment with RAW264.7 [3]) was inactive. In addition, the Activity with RAW264.7 [2] was 46.5%.
Regarding `CCCCCCCCCCCCCCCCCC[C@@H](O)C(=O)N[C@@H](CO[C@@H]1O[C@H](CO)[C@@H](O)[C@H](O)[C@H]1O)[C@H](O)/C=C/CC/C=C(\C)CCCCCCCCC`, the outcome (in experiment [1]; in the experiment with Serratia marcescens; with Klebsiella aerogenes; in the experiment on Shigella sonnei; in the experiment on RAW264.7 [3]) was inactive. Besides, the Activity in the experiment on RAW264.7 [2] is reported as 25.8%.
Take `CCCCCCCCCCCCCCCCCCCC[C@@H](O)C(=O)N[C@@H](CO[C@@H]1O[C@H](CO)[C@@H](O)[C@H](O)[C@H]1O)[C@H](O)/C=C/CC/C=C(\C)CCCCCCCCC`: the outcome (in experiment [1]; in the experiment on Serratia marcescens; with Klebsiella aerogenes; in the experiment with Shigella sonnei) was inactive.
As to `CCCCCCC/C=C/C(C)=C/CC/C=C/[C@@H](O)[C@H](CO[C@H]1O[C@H](CO)[C@@H](O)[C@H](O)[C@H]1O)NC(=O)[C@H](O)/C=C/CCCCCCCCCCCCCC` [SARCOEHRENOSIDE A], the outcome (in experiment [1]; in the experiment on Serratia marcescens; in the experiment with Klebsiella aerogenes; in the experiment on Shigella sonnei; in the experiment on RAW264.7 [3]) was inactive. The Activity in the experiment with RAW264.7 [2] turned out to be 47.3%.
In the case of `CCCCCCCCCCCCCC[C@@H](O)C(=O)N[C@@H](CO[C@@H]1O[C@H](CO)[C@@H](O)[C@H](O)[C@H]1O)[C@H](O)/C=C/CC/C=C(\C)CCCCCCCCC`, the outcome (in experiment [1]; in the experiment with Serratia marcescens; in the experiment on Klebsiella aerogenes; in the experiment with Shigella sonnei) was inactive. Besides, the Activity in the experiment with RAW264.7 [2] is given as 20.3%; in the experiment on RAW264.7 [3], 64.3%.
In the case of `O=C(/C=C/c1ccc(O)c(O)c1)OCCc1ccccc1` [CAFFEIC ACID PHENETHYL ESTER], the Activity is 1.5% in the experiment with RAW264.7 [2] and 70.2% in the experiment with RAW264.7 [3].
